Data published in the M2OR odorant receptor database.

Target: T1, OR2J2 (Homo sapiens) (UniProt O76002)
T1 sequence (whole entry): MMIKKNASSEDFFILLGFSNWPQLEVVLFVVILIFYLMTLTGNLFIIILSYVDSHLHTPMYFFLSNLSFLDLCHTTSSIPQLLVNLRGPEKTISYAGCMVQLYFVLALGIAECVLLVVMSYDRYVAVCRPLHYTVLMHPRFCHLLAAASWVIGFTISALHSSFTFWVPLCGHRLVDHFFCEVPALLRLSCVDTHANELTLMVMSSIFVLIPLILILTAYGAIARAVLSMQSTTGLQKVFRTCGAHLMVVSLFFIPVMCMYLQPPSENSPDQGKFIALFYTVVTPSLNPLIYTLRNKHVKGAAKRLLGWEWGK
Conditions: stereoisomer not certain
Summary of the method: (§1)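 Each receptor–molecule pair is labelled responsive or non-responsive (inactive) according to whether the original authors judged the measured signal statistically different from baseline. The data were taken from the main text and supplementary material of published papers and checked for typos and inconsistencies. Assay methods differed by source, with transient luciferase assays in mammalian cell lines being common.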

SMILES	odorant receptor agonist call;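 further: active if original authors judged signal statistically different from baseline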
CCCCCC=O	inactive
CCCCCCCO	active
CCCC(C)=O	inactive
C=CCOC(=O)CCCCCC	inactive
CCCCCCCC(=O)[O-].[H+]	inactive
CCCCCCC(=O)[O-].[H+]	inactive
CCCCCCO	inactive
CCCCCO	inactive
CCOC(=O)C(C)C	inactive
CCCCCCCCCO	active
CCCCC(=O)CC	inactive
CCCCOC(=O)C(C)OC(=O)CCC (stereo unspecified)	inactive
CCCCCCCCS	inactive
CC(C)=CCCC(C)=CCO	inactive
CCCCC(=O)O	inactive
CCCCCCCCCC(=O)[O-].[H+]	inactive
CCC(=O)O	inactive
CCCCCCCCO	active
CCCCCCCC(C)=O	inactive
CCCCCCOC(C)=O	inactive
CCCCC(C)=O	inactive
CC12CCC(CC1=O)C2(C)C (stereo unspecified)	inactive
CC(C)=CCCC(C)CCO (stereo unspecified)	inactive
O=C(c1ccccc1)c1ccccc1	inactive

Target: T2, OR2L13 (Homo sapiens) (UniProt Q8N349)
T2 sequence (whole entry): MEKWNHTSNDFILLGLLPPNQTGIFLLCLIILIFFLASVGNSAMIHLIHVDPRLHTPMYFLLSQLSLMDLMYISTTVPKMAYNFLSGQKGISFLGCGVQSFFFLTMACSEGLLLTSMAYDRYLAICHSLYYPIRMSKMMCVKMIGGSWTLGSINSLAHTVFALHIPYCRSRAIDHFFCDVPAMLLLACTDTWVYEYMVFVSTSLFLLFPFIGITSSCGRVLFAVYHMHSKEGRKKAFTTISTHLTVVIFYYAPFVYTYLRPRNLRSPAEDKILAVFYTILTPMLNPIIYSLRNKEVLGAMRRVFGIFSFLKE
Conditions: stereoisomer not certain
Summary of the method: as §1

SMILES	odorant receptor agonist call;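 further: active if original authors judged signal statistically different from baseline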
Cc1cccc(C)c1C	inactive
CCCCCCCCCCCC(=O)OCC	inactive
CCCCCCCCCCCCCC(=O)O	inactive
CC(C)=CCCC(C)=CCCC(C)=CCO	inactive
Cc1ccc(C(C)C)cc1	inactive
CCCCOCC(C)O (stereo unspecified)	inactive
CCCCCCC(=O)[O-].[H+]	inactive
CCC(O)CC	inactive
CCCCCCCCCCCCCCC(=O)O	inactive
COc1ccc2[nH]cc(CCNC(C)=O)c2c1	inactive
CC(C)=CCCC(C)=CCO	inactive
CCCCCCCCCCCCCCCC(=O)OC	inactive
CCCC(=O)CC	inactive
CCCCCCCCCCCCCCCC(=O)[O-].[H+]	inactive
CCC(=O)O	inactive
CCCCCCCCO	inactive

Target: T3, OR2M3 (Homo sapiens) (UniProt Q8NG83)
T3 sequence (whole entry): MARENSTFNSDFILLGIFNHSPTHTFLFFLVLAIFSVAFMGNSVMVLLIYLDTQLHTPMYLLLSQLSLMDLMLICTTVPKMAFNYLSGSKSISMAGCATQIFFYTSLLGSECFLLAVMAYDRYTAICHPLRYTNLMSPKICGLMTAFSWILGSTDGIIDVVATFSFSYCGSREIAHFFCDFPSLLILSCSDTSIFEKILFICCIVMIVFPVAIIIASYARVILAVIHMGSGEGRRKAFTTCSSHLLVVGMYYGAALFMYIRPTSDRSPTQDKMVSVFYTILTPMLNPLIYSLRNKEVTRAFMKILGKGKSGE
Conditions: stereoisomer not certain
Summary of the method: as §1

SMILES	odorant receptor agonist call;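 further: active if original authors judged signal statistically different from baseline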
CCCCCC=O	inactive
CCCCCCCC(=O)[O-].[H+]	inactive
CCCCCCO	inactive
CCOC(=O)C(C)C	inactive
CCCCCCCCCO	inactive
CC(C)=CCCC(C)=CCO	inactive
CCCCC(=O)O	inactive
CCCCCCCCCC(=O)[O-].[H+]	inactive
CCC(=O)O	inactive
CCCCCCCC(C)=O	inactive
CCCCCCOC(C)=O	inactive
